Reference: ChEMBL document CHEMBL1126849, “Synthesis of A-ring fluorinated derivatives of (17 alpha,20E/Z)-[125I]iodovinylestradiols: effect on receptor binding and receptor-mediated target tissue uptake” (J Med Chem, 1993)

Columns and labels:
[1] = test system: Rattus norvegicus; assay: Biodistribution in blood of immature femalee rat after 1 hr administration of 3 micro Ci (111 kBq) in the presence of (+E2); type: ADME, organism-based; settings: in vivo
Outline: (§1)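 Immature female Long Evans rats (21–24 days, 45–70 g), unanesthetized in retention cages, given 3 µCi (111 kBq) 125I-labeled steroid i.v. via lateral tail vein. Vehicle was ethanol diluted in saline containing 1% Tween-80, giving 9% ethanol final. The blocking group received 60 µg unlabeled estradiol co-injected. Rats were killed under ether by axillary bleeding, and tissues were KCl-washed and gamma-counted. Data are %ID/g, mean ± SE, n=3–5.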

[2] = test system: Rattus norvegicus; assay: Biodistribution in liver of Iimmature female rat after 1 hr administration of 3 micro Ci (111 kBq) in the presence of (+E2); type: ADME, organism-based; settings: in vivo; outline: as §1

Molecule CO[C@H]1C[C@@]2(C)[C@@H](CC[C@@]2(O)/C=C\I)[C@@H]2CCc3c(ccc(O)c3F)[C@H]21 has an ID/g [1] of 0.81%.

Molecule CO[C@H]1C[C@@]2(C)[C@@H](CC[C@@]2(O)/C=C/I)[C@@H]2CCc3cc(O)c(F)cc3[C@H]21 has an ID/g [2] of 4.4%.
